The source made the active and inactive calls. No cut-off for these calls is given here.
What was measured:
HeLa [1] = assay: Cytotoxicity against human HeLa cells after 48 hrs by MTT assay; assay type: functional, cell-based
Summary of the method: (§1)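 Cells seeded at 3500–13,000 per well. A549, HeLa and HepG2 were grown in DMEM and BGC-823 in RPMI 1640, each with 10% CS plus penicillin/streptomycin, at 37 °C and 5% CO₂. Drug exposure lasted 2 days, followed by MTT readout at A₄₉₂, with untreated controls at 0.6–0.8. IC50 was the concentration cutting absorbance by 50%, interpolated by sigmoidal nonlinear regression. Run in triplicate.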

A549 [2] = assay: Cytotoxicity against human A549 cells after 48 hrs by MTT assay; assay type: functional, cell-based; conditions: for IC50: A549, 48 h; summary of the method: as §1
[3] = Cytotoxicity against human HL-7702 cells after 48 hrs by MTT assay; assay type: cell-based, L02; conditions: for IC50: Homo sapiens, L02, 48 h; for Activity: human, l02, 48 h
[4] = (§2) Cytotoxicity against human BGC823 cells after 48 hrs by MTT assay; assay type: functional, cell-based; conditions: BGC-823, 48 h; summary of the method: as §1
HepG2 [5] = assay: Cytotoxicity against human HepG2 cells after 48 hrs by MTT assay; assay type: functional, cell-based; conditions: for IC50: HepG2, 48 h; summary of the method: as §1
[6] = Octanol-water partition coefficient, log P of the compound; assay type: physicochemical
Summary of the method: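 Partitioning between 1-octanol and water. The compound concentration was measured in each phase, and logP was calculated as the log of the 1-octanol concentration over the water concentration. The water concentration was corrected by an index-error factor, Y = 2.555.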

[7] = Cytotoxicity against human HL-7702 cells after 48 hrs by MTT assay relative to etoposide; assay type: functional, L02
BGC-823 [8] = assay: as §2; assay type: functional, cell-based; summary of the method: as §1
A549 [9] = assay: Cytotoxicity against human A549 cells; assay type: functional, cell-based; summary of the method: as §1
[10] = Cytotoxicity against human BGC823 cells; assay type: functional, cell-based; conditions: BGC-823; summary of the method: as §1
HepG2 [11] = assay: Cytotoxicity against human HepG2 cells; assay type: functional, cell-based; summary of the method: as §1
[12] = molecular target: DNA topoisomerase 2-alpha (Homo sapiens) (UniProt P11388); assay: Inhibition of human DNA topoisomerase-2 using kDNA as substrate assessed as inhibition of DNA relaxation at 1 to 10 uM after 60 mins by agarose gel electrophoresis
BGC-823 [13] = assay: Selectivity ratio of etoposide IC50 to compound IC50 for human BGC823 cells; assay type: functional
A549 [14] = assay: Selectivity ratio of etoposide IC50 to compound IC50 for human A549 cells; assay type: functional
HepG2 [15] = assay: Selectivity ratio of etoposide IC50 to compound IC50 for human HepG2 cells; assay type: functional
HeLa [16] = assay: Induction of apoptosis in human HeLa cells assessed as late apoptotic cells at 10 uM after 48 hrs by Annexin V/propidium iodide staining-based flow cytometry (reference value: 2.3 %); assay type: functional
HeLa [17] = assay: Induction of apoptosis in human HeLa cells assessed as early apoptotic cells at 5 uM after 48 hrs by Annexin V/propidium iodide staining-based flow cytometry (reference value: 2.7 %); assay type: functional
A549 [18] = assay: Selectivity ratio of etoposide IC50 to compound IC50 for human A549 cells after 48 hrs by MTT assay; assay type: functional
HeLa [19] = assay: Cell cycle arrest in human HeLa cells assessed as accumulation at G2/M phase at 5 uM after 24 hrs by propidium iodide staining-based flow cytometry (reference value: 5.29 %); assay type: functional
HeLa [20] = assay: Induction of apoptosis in human HeLa cells after 48 hrs by Annexin V/propidium iodide staining-based flow cytometry; assay type: functional, cell-based
HeLa [21] = assay: Induction of apoptosis in human HeLa cells assessed as late apoptotic cells at 5 uM after 48 hrs by Annexin V/propidium iodide staining-based flow cytometry (reference value: 2.3 %); assay type: functional
BGC-823 [22] = assay: Selectivity ratio of etoposide IC50 to compound IC50 for human BGC823 cells after 48 hrs by MTT assay; assay type: functional
HeLa [23] = assay: Induction of apoptosis in human HeLa cells assessed as early apoptotic cells at 10 uM after 48 hrs by Annexin V/propidium iodide staining-based flow cytometry (reference value: 2.7 %); assay type: functional
HeLa [24] = assay: Cell cycle arrest in human HeLa cells assessed as accumulation at G2/M phase at 1 uM after 24 hrs by propidium iodide staining-based flow cytometry (reference value: 5.29 %); assay type: functional
HeLa [25] = assay: Cell cycle arrest in human HeLa cells assessed as accumulation at G0/G1 phase at 5 uM after 24 hrs by propidium iodide staining-based flow cytometry (reference value: 37.26 %); assay type: functional
HeLa [26] = assay: Selectivity ratio of etoposide IC50 to compound IC50 for human HeLa cells after 48 hrs by MTT assay; assay type: functional
HeLa [27] = assay: Cell cycle arrest in human HeLa cells assessed as accumulation at G0/G1 phase at 0.5 uM after 24 hrs by propidium iodide staining-based flow cytometry (reference value: 37.26 %); assay type: functional
HeLa [28] = assay: Induction of apoptosis in human HeLa cells assessed as late apoptotic cells at 1 uM after 48 hrs by Annexin V/propidium iodide staining-based flow cytometry (reference value: 2.3 %); assay type: functional
HeLa [29] = assay: Cell cycle arrest in human HeLa cells assessed as accumulation at G0/G1 phase at 1 uM after 24 hrs by propidium iodide staining-based flow cytometry (reference value: 37.26 %); assay type: functional
HeLa [30] = assay: Induction of apoptosis in human HeLa cells assessed as early apoptotic cells at 1 uM after 48 hrs by Annexin V/propidium iodide staining-based flow cytometry (reference value: 2.7 %); assay type: functional
HepG2 [31] = assay: Selectivity ratio of etoposide IC50 to compound IC50 for human HepG2 cells after 48 hrs by MTT assay; assay type: functional
HeLa [32] = assay: Cell cycle arrest in human HeLa cells after 24 hrs by propidium iodide staining-based flow cytometry; assay type: functional
HeLa [33] = assay: Cell cycle arrest in human HeLa cells assessed as accumulation at G2/M phase at 0.5 uM after 24 hrs by propidium iodide staining-based flow cytometry (reference value: 5.29 %); assay type: functional

DNA topoisomerase 2-alpha (Homo sapiens), sequence (P11388 whole entry): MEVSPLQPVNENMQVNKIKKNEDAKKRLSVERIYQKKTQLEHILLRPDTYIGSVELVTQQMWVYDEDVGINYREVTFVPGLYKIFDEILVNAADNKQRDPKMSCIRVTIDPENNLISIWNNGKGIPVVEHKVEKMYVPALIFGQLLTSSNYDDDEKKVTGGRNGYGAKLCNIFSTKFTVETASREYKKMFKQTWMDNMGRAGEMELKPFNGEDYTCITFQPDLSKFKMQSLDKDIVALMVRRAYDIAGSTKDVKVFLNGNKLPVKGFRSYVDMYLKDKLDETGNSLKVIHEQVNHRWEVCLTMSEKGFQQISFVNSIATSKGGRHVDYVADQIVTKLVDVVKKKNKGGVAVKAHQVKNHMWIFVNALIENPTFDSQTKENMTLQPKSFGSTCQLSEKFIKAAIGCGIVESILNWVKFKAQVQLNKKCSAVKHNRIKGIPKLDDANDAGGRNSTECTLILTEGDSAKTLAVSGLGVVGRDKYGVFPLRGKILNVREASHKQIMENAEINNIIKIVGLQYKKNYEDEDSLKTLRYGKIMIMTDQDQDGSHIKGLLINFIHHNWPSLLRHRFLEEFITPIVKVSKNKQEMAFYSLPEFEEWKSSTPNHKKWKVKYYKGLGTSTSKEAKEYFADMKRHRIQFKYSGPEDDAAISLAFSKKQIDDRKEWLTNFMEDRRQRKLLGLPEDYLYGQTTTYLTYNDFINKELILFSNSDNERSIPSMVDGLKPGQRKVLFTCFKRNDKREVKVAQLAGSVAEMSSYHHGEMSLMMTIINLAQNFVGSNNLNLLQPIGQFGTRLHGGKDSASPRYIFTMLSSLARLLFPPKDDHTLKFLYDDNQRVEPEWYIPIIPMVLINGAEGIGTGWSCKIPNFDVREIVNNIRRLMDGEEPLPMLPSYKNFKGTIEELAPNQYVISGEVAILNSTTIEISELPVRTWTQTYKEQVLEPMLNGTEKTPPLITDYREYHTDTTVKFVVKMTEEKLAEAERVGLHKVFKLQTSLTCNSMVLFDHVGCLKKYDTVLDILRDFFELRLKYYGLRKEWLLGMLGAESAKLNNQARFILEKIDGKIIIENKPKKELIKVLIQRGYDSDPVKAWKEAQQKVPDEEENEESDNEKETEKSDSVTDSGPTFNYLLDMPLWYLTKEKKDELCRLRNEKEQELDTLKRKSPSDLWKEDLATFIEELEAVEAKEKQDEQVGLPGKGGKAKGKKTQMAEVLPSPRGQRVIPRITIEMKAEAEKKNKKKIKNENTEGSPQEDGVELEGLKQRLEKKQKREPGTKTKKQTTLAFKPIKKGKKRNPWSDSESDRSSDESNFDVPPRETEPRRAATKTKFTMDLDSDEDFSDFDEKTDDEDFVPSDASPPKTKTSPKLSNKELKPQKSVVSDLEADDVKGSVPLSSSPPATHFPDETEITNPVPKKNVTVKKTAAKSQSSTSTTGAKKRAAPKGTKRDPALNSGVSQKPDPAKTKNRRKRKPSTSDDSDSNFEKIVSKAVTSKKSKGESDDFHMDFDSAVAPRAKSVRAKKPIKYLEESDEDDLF

SMILES | IC50 (HeLa [1]) | IC50 (A549 [2]) | IC50 [3] | Activity [3] | IC50 [4] | IC50 (HepG2 [5]) | logP [6] | Activity [7] | further results
COc1cc([C@@H]2c3cc4c(cc3[C@@H](OC(=O)c3cnc(C)cn3)[C@H]3COC(=O)[C@H]23)OCO4)cc(OC)c1O | 9.56 µM | 10.5 µM | 18.6 µM | Dose-dependent effect | 1.5 µM | 14.2 µM | 0.38 | – | –
COc1cc([C@@H]2c3cc4c(cc3[C@@H](NC(=O)c3cnccn3)[C@H]3COC(=O)[C@H]23)OCO4)cc(OC)c1O | 10.8 µM | 16.5 µM | 53.6 µM | Dose-dependent effect | 14.4 µM | 6.64 µM | 0.43 | 117% | –
COc1cc([C@@H]2c3cc4c(cc3[C@@H](O[C@@H]3O[C@@H]5CO[C@@H](C)O[C@H]5[C@H](O)[C@H]3O)[C@H]3COC(=O)[C@H]23)OCO4)cc(OC)c1O [ETOPOSIDE] | 59.4 µM | 67.2 µM | 24.6 µM | Dose-dependent effect | 30.7 µM | 15.3 µM | 0.52 | – | Activity (HeLa [1]): Dose-dependent effect; Activity (A549 [2]): Dose-dependent effect; Activity (BGC-823 [8]): Dose-dependent effect; IC50 (A549 [9]): 168 µM; Activity (HepG2 [5]): Dose-dependent effect; IC50 [10]: 25.7 µM; IC50 (HepG2 [11]): 1.15 µM; inhibition [12]: Active
COc1cc([C@@H]2c3cc4c(cc3[C@@H](Sc3nc[nH]n3)[C@H]3COC(=O)[C@H]23)OCO4)cc(OC)c1O | – | – | – | – | – | – | – | – | IC50 (A549 [9]): 0.76 µM; Ratio IC50 (BGC-823 [13]): 91; IC50 [10]: 0.28 µM; Ratio IC50 (A549 [14]): 221; IC50 (HepG2 [11]): 0.42 µM; Ratio IC50 (HepG2 [15]): 2.73
COc1cc([C@@H]2c3cc4c(cc3[C@@H](OC(=O)c3ccc5ccccc5n3)[C@H]3COC(=O)[C@H]23)OCO4)cc(OC)c1O | 20.5 µM | 19.2 µM | 20.1 µM | Dose-dependent effect | 28.8 µM | 9.18 µM | 0.8 | – | –
COc1cc([C@@H]2c3cc4c(cc3[C@@H](OC(=O)Cn3cnc5c3c(=O)n(C)c(=O)n5C)[C@H]3COC(=O)[C@H]23)OCO4)cc(OC)c1O | 0.65 µM | 6.91 µM | 38 µM | Dose-dependent effect | 2 µM | 7.91 µM | 0.43 | 54% | –
COc1cc([C@@H]2c3cc4c(cc3[C@@H](O)[C@H]3COC(=O)[C@H]23)OCO4)cc(OC)c1O [4'-DEMETHYLEPIPODOPHYLLOTOXIN] | 16 µM | 52.1 µM | 13 µM | Dose-dependent effect | 21.3 µM | 18.7 µM | 0.73 | – | Activity (HeLa [1]): Dose-dependent effect; Activity (A549 [2]): Dose-dependent effect; Activity (BGC-823 [8]): Dose-dependent effect; Activity (HepG2 [5]): Dose-dependent effect
COc1cc([C@@H]2c3cc4c(cc3[C@@H](NC(=O)c3cnc(C)cn3)[C@H]3COC(=O)[C@H]23)OCO4)cc(OC)c1O | 16.1 µM | 18.7 µM | 20.7 µM | Dose-dependent effect | 3.49 µM | 6.78 µM | 0.59 | – | –
COc1cc([C@@H]2c3cc4c(cc3[C@@H](OC(=O)c3cn(C5CC5)c5cc(Cl)c(F)cc5c3=O)[C@H]3COC(=O)[C@H]23)OCO4)cc(OC)c1O | 0.6 µM | 10.1 µM | 41.8 µM | Dose-dependent effect | 17.4 µM | 16 µM | 0.69 | 70% | –
COc1cc([C@@H]2c3cc4c(cc3[C@@H](NC(=O)c3cc(O)c(O)c(O)c3)[C@H]3COC(=O)[C@H]23)OCO4)cc(OC)c1O | 22.3 µM | 33.5 µM | 14.8 µM | Dose-dependent effect | 24.2 µM | 27.4 µM | 0.29 | – | –
COc1cc([C@@H]2c3cc4c(cc3[C@@H](NC(=O)Cn3cnc5c3c(=O)n(C)c(=O)n5C)[C@H]3COC(=O)[C@H]23)OCO4)cc(OC)c1O | 3.18 µM | 7.32 µM | 50.8 µM | Dose-dependent effect | 5.88 µM | 2.35 µM | 0.56 | 106% | –
COc1cc([C@@H]2c3cc4c(cc3[C@@H](OC(=O)c3cnccn3)[C@H]3COC(=O)[C@H]23)OCO4)cc(OC)c1O | 0.6 µM | 3.83 µM | 52.4 µM | Dose-dependent effect | 4.15 µM | 1.21 µM | 0.33 | 114% | Activity (HeLa [16]): 45.5%; Activity (HeLa [17]): 10.3%; Ratio IC50 (A549 [18]): 16; Activity (HeLa [19]): 66.85%; Activity (HeLa [20]): Dose-dependent effect; Activity (HeLa [21]): 30.1%; Ratio IC50 (BGC-823 [22]): 6; Activity (HeLa [23]): 10.8%; Activity (HeLa [24]): 60.96%; Activity (HeLa [25]): 4.01%; Ratio IC50 (HeLa [26]): 66; Activity (HeLa [27]): 39.65%; Activity (HeLa [28]): 7.2%; Activity (HeLa [29]): 5.49%; Activity (HeLa [30]): 4.2%; Ratio IC50 (HepG2 [31]): 12; inhibition [12]: Active; Activity (HeLa [32]): Dose-dependent effect; Activity (HeLa [33]): 19.88%
